Measurements taken from ChEMBL document CHEMBL2010758, “Antidotes to anthrax lethal factor intoxication. Part 3: Evaluation of core structures and further modifications to the C2-side chain” (Bioorg Med Chem Lett, 2012).
The source made the active and inactive calls. The calls are words filed in the database; no cut-off is given here.

Columns and labels:
Rattus norvegicus [1] = assay: Inhibition of Anthrax LT-induced toxicity in Fischer 344 rat assessed as increase in survival at 5 mg/kg, iv administered 20 to 30 mins after LT challenge; assay type: functional, organism-based; set-up: dose 5 mg/kg
Plasma = assay: Stability in plasma assessed as compound remaining at 3 hrs; assay type: ADME, cell-free
Summary of the method: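 Compound incubated in plasma. Result given as percent of compound remaining at 3 hours.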

Cytochrome P450 2D6 = Cytochrome P450 2D6 (Homo sapiens, UniProt P10635); assay: Inhibition of CYP2D6; assay type: ADME
Stromelysin-1 = Stromelysin-1 (Homo sapiens, UniProt P08254); assay: Inhibition of MMP-3 using OmniMMP as substrate
[2] = Lipophilicity, Log D of the compound; assay type: physicochemical; conditions: octanol/water
Rattus norvegicus [3] = assay: Inhibition of Anthrax LT-induced toxicity in Fischer 344 rat assessed as increase in survival at 2.5 mg/kg, iv administered 20 to 30 mins after LT challenge; assay type: functional, organism-based; set-up: dose 2.5 mg/kg
RAW264.7 = assay: Cytotoxicity against mouse RAW264.7 cells by MTT assay; assay type: cell-based
[4] = biological target: Voltage-gated inwardly rectifying potassium channel KCNH2 (Homo sapiens, UniProt Q12809); assay: Inhibition of human ERG by fluorescence polarization assay
[5] = biological target: Matrix metalloproteinase-14 (Homo sapiens, UniProt P50281); assay: Inhibition of MMP-14 using OmniMMP as substrate
[6] = biological target: Matrix metalloproteinase-9 (Homo sapiens, UniProt P14780); assay: Inhibition of MMP-9 using OmniMMP as substrate
[7] = Stability in rat liver microsomes assessed as compound remaining at 30 mins; assay type: ADME, Microsome; conditions: read-out: Stability
Summary of the method: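 Compound incubated with rat liver microsomes for 30 min. Result given as percent of parent compound remaining at t = 30 min.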

[8] = biological target: Macrophage metalloelastase (Homo sapiens, UniProt P39900); assay: Inhibition of MMP-12 using OmniMMP as substrate
Interstitial collagenase = biological target: T1, Interstitial collagenase (Homo sapiens, UniProt P03956); assay: Inhibition of MMP-1 using OmniMMP as substrate
T1 sequence (P03956 whole entry): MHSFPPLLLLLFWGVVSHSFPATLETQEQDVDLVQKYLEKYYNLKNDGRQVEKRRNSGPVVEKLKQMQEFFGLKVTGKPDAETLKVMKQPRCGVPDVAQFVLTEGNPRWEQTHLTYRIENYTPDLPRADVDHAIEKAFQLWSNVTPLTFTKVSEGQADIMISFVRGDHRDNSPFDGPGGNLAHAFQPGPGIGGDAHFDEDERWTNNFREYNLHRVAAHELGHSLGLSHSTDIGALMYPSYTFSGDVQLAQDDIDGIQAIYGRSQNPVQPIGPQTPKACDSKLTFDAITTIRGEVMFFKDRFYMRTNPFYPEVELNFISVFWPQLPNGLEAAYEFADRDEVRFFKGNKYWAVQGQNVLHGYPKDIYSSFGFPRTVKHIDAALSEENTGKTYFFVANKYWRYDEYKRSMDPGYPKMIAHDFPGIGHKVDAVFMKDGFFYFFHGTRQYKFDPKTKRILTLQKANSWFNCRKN

[9] = Stability of the compound in presence of UGT; assay type: ADME
Summary of the method: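 UGT (glucuronidation) stability assay, incubated for 30 min. Result given as percent of compound remaining at t = 30 min.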

Lethal factor = biological target: T2, Lethal factor (Bacillus anthracis, UniProt P15917); assay: Inhibition of N-terminal 6-histine tagged Bacillus anthracis LF 263-C terminal catalytic domain using MCA-KKVYPYPME-Dap(Dnp)-NH2 as substrate after 4 hrs by FRET analysis
T2 sequence (P15917 whole entry): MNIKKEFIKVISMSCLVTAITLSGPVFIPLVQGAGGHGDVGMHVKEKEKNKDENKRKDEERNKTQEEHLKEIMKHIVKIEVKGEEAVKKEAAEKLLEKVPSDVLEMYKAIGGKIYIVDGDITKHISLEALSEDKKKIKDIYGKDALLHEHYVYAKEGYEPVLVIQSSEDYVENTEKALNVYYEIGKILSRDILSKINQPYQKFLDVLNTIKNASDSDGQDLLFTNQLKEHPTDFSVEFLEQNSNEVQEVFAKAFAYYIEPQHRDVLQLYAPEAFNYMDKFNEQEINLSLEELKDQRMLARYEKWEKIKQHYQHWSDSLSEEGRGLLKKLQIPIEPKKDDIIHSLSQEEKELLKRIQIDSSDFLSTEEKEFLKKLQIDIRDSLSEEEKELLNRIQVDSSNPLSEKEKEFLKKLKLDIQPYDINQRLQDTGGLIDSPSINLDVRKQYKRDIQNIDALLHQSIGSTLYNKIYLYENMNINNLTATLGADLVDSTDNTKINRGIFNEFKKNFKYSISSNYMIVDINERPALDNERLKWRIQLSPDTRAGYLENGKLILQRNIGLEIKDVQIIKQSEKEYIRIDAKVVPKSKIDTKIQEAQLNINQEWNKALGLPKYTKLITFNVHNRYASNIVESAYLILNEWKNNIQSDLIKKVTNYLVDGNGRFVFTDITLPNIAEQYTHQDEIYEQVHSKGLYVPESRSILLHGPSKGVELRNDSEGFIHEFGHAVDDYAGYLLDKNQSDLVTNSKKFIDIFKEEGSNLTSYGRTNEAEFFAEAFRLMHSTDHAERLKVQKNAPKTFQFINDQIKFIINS

Rattus norvegicus [10] = assay: Inhibition of Anthrax LT-induced toxicity in Fischer 344 rat assessed as increase in survival at 1.25 mg/kg, iv administered 20 to 30 mins after LT challenge; assay type: functional, organism-based; set-up: dose 1.25 mg/kg
Oryctolagus cuniculus [11] = assay: Terminal half life in NZW rabbit at 10 mg/kg, sc; assay type: ADME, organism-based; set-up: dose 10 mg/kg, route subcutaneous; conditions: in vivo
Summary of the method: (§1)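 Single subcutaneous dose of 10 mg/kg given to NZW rabbits in DMSO:PEG400:pH 6 citrate buffer (2:10:88). Plasma drug levels were followed over time, including a 12 h sample. Tmax, Cmax, terminal (β) half-life and AUC to infinity were derived from the plasma concentration–time profile.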

Oryctolagus cuniculus [12] = assay: Cmax in NZW rabbit at 10 mg/kg, sc; assay type: ADME, organism-based; set-up: dose 10 mg/kg, route subcutaneous; conditions: in vivo; summary of the method: as §1
Oryctolagus cuniculus [13] = assay: AUC (infinity) in NZW rabbit at 10 mg/kg, sc; assay type: ADME, organism-based, Plasma; set-up: time infinity, dose 10 mg/kg, route subcutaneous; conditions: in vivo; summary of the method: as §1
Oryctolagus cuniculus [14] = assay: Tmax in NZW rabbit at 10 mg/kg, sc; assay type: ADME, organism-based; set-up: dose 10 mg/kg, route subcutaneous; conditions: in vivo; summary of the method: as §1
[15] = Plasma concentration in NZW rabbit at 10 mg/kg, sc at 12 hrs; assay type: ADME, organism-based, Oryctolagus cuniculus; set-up: dose 10 mg/kg, route subcutaneous; summary of the method: as §1

Chain of Cytochrome P450 2D6 (P10635 whole entry): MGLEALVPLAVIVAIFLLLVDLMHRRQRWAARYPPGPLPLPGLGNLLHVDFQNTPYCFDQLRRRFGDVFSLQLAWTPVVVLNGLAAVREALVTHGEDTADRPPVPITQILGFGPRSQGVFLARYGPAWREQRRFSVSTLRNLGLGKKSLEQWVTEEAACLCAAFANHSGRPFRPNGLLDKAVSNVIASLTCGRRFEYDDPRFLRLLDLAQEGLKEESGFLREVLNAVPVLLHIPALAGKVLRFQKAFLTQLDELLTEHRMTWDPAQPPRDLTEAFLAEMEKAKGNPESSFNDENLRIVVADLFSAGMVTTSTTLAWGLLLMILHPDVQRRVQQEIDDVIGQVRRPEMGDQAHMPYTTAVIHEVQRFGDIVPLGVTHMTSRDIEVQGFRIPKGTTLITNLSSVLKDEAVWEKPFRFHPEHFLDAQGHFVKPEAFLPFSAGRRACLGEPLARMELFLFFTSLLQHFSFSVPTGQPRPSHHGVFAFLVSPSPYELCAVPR
Chain of Voltage-gated inwardly rectifying potassium channel KCNH2 (Q12809 whole entry): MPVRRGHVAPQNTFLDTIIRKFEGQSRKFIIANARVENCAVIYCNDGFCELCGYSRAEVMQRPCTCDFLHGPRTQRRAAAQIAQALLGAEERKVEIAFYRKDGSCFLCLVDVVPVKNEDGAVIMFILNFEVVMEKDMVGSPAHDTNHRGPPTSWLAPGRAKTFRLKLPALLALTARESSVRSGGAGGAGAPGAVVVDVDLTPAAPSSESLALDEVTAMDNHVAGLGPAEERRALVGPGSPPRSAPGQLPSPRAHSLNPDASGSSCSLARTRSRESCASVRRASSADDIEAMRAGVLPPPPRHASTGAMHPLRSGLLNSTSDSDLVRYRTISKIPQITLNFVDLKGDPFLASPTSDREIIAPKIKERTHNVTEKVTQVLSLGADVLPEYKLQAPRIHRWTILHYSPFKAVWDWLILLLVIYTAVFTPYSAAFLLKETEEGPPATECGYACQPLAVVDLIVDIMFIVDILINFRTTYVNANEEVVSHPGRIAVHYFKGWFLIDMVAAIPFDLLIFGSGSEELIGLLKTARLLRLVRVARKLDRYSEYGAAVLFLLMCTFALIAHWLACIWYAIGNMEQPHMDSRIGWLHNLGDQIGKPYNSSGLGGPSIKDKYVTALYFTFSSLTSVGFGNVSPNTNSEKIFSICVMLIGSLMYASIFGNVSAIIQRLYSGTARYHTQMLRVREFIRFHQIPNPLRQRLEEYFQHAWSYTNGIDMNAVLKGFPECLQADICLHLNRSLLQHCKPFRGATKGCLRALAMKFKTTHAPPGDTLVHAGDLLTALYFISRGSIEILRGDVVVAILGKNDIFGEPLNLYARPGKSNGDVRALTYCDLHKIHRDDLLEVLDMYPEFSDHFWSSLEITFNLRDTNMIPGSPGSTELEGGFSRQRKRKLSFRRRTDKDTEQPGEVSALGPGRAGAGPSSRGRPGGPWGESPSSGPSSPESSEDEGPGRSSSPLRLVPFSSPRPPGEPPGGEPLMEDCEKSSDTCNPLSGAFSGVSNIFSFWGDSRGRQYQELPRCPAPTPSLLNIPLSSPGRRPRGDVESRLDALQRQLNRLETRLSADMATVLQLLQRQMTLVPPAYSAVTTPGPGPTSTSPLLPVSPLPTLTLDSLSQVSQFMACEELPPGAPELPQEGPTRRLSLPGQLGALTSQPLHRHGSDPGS
Chain of Macrophage metalloelastase (P39900 whole entry): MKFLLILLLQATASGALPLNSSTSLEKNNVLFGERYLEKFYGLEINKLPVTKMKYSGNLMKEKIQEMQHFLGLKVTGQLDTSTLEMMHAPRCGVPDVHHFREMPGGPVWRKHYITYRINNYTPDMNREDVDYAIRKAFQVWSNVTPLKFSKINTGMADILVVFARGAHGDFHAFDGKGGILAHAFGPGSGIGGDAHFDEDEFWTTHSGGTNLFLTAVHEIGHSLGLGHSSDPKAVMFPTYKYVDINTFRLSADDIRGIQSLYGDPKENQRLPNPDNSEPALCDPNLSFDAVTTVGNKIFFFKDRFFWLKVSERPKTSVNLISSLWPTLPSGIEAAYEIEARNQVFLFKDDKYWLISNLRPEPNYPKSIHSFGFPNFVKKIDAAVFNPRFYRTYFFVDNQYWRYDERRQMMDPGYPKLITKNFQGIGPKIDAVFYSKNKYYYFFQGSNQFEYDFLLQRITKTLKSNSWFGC
Chain of Stromelysin-1 (P08254 whole entry): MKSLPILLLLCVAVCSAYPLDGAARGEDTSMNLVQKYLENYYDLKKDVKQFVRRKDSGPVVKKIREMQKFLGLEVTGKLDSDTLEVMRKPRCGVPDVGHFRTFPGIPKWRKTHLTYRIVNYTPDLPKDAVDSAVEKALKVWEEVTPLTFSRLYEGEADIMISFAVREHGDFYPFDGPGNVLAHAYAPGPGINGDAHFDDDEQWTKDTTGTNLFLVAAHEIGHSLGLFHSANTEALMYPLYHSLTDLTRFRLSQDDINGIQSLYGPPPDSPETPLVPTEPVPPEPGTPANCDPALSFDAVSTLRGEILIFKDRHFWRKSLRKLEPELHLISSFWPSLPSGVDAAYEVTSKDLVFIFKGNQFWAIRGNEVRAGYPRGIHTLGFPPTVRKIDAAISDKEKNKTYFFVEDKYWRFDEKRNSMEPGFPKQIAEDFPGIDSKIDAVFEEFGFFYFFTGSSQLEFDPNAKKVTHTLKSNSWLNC
Chain of Matrix metalloproteinase-9 (P14780 whole entry): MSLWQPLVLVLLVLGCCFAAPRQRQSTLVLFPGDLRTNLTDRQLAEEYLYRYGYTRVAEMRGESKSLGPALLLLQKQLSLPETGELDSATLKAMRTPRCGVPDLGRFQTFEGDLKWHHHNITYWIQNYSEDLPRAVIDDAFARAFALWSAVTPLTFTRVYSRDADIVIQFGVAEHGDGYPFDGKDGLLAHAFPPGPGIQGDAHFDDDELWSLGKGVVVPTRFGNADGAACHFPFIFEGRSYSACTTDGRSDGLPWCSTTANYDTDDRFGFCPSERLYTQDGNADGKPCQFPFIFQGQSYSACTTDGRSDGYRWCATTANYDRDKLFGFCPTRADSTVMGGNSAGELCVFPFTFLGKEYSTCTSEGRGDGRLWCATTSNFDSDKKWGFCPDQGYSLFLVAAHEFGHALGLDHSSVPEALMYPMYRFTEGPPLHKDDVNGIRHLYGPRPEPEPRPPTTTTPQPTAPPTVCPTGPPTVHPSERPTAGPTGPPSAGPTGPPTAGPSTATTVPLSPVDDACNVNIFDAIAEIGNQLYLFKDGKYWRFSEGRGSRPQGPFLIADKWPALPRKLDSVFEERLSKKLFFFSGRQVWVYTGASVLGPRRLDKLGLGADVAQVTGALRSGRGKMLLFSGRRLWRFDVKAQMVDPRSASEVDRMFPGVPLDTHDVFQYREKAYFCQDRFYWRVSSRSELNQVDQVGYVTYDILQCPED

| SMILES | Survival increase (active/not active) (Rattus norvegicus [1]) | Stability (Plasma) | IC50 (Cytochrome P450 2D6) | Ki (Stromelysin-1) | logD [2] | inhibition (Rattus norvegicus [3]) | CC50 (RAW264.7) | Ki [5] | Ki [6] | remaining at 0.5 h [7] | Ki [8] | Ki (Interstitial collagenase) | Stability [9] | Ki (Lethal factor) | other results |
| --- | --- | --- | --- | --- | --- | --- | --- | --- | --- | --- | --- | --- | --- | --- | --- |
| Cc1cc(N[C@H](CCCCNCc2ccc(F)cc2)C(=O)NO)cc(C)c1F | Active | 90% | 1.35 µM | > 50 µM | 2.3 | Active | 61 µM | > 50 µM | > 50 µM | 60% | > 50 µM | > 50 µM | 38% | – | IC50 [4]: 1.23 µM |
| CO[C@H](C[C@H](CCCCNCc1ccc(F)cc1)C(=O)NO)c1ccc(F)cc1 | Active | – | – | > 50 µM | 2.4 | – | 55 µM | > 50 µM | 21 µM | 91% | 2.3 µM | 33 µM | 99% | – | – |
| Cc1cc(O[C@H](CCCCNCc2ccc(F)cc2)C(=O)NO)cc(C)c1F | inactive | 61% | 0.23 µM | > 50 µM | 3.1 | – | 26 µM | > 50 µM | > 50 µM | 3% | > 50 µM | > 50 µM | 76% | – | IC50 [4]: 0.79 µM |
| Cc1cc(C[C@H](CCCCNCc2ccc(F)cc2)C(=O)NO)cc(C)c1F | Active | 100% | 0.02 µM | > 50 µM | 2.2 | Active | 16 µM | > 50 µM | > 50 µM | 18% | > 50 µM | > 50 µM | 79% | – | IC50 [4]: 4.65 µM |
| Cc1cc(C[C@H](CCCCN[C@H](C)c2ccc(F)cc2)C(=O)NO)cc(C)c1F | – | – | – | – | – | – | – | – | – | – | – | – | – | 0.3 nM | – |
| Cc1cc(C[C@H](CCCCN[C@@H](C)c2ccc(F)cc2)C(=O)NO)cc(C)c1F | – | – | – | – | – | – | – | – | – | – | – | – | – | 0.49 nM | – |
| CC[C@@H](NCCCC[C@@H](Cc1cc(C)c(F)c(C)c1)C(=O)NO)c1ccc(F)cc1 | – | – | – | – | – | – | – | – | – | – | – | – | – | 0.04 nM | – |
| CC[C@H](NCCCC[C@@H](Cc1cc(C)c(F)c(C)c1)C(=O)NO)c1ccc(F)cc1 | – | – | – | – | – | – | – | – | – | – | – | – | – | 0.11 nM | – |
| Cc1cc(C[C@H](CCCCN[C@H](CC(C)C)c2ccc(F)cc2)C(=O)NO)cc(C)c1F | – | – | – | – | – | – | – | – | – | – | – | – | – | 0.23 nM | – |
| Cc1cc(C[C@H](CCCCN[C@@H](CC(C)C)c2ccc(F)cc2)C(=O)NO)cc(C)c1F | – | – | – | – | – | – | – | – | – | – | – | – | – | 1.3 nM | – |
| Cc1cc(C[C@H](CCCCN[C@H](Cc2ccccc2)c2ccc(F)cc2)C(=O)NO)cc(C)c1F | – | – | – | – | – | – | – | – | – | – | – | – | – | 0.6 nM | – |
| Cc1cc(C[C@H](CCCCN[C@@H](Cc2ccccc2)c2ccc(F)cc2)C(=O)NO)cc(C)c1F | – | – | – | – | – | – | – | – | – | – | – | – | – | 2 nM | – |
| CCC(NCCCC[C@@H](Cc1cc(C)c(F)c(C)c1)C(=O)NO)c1ccc(F)cc1 (mixture of isomers) | Active | 95% | 0.08 µM | > 50 µM | 2.9 | Active | 15 µM | > 50 µM | > 50 µM | 55% | > 50 µM | > 50 µM | 100% | 0.31 nM | inhibition (Rattus norvegicus [10]): Active |
| CCC(NCCCC[C@@H](Nc1cc(C)c(F)c(C)c1)C(=O)NO)c1ccc(F)cc1 (mixture of isomers) | Active | 84% | 0.24 µM | > 50 µM | 3.3 | Active | 32 µM | > 50 µM | > 50 µM | 75% | > 50 µM | > 50 µM | 74% | 0.17 nM | IC50 [4]: 0.95 µM; inhibition (Rattus norvegicus [10]): inactive |
| CCC(NCCCC[C@@H](Oc1cc(C)c(F)c(C)c1)C(=O)NO)c1ccc(F)cc1 (mixture of isomers) | Active | 38% | – | > 50 µM | 3.3 | – | 21 µM | > 50 µM | > 50 µM | 7% | > 50 µM | > 50 µM | 75% | 1 nM | – |
| CCC(NCCCC[C@@H](C[C@@H](OC)c1ccc(F)cc1)C(=O)NO)c1ccc(F)cc1 (mixture of isomers) | Active | 94% | 0.16 µM | 31 µM | 2.9 | Active | 35 µM | > 50 µM | 11 µM | 75% | 12 µM | 47 µM | 100% | 0.27 nM | beta t1/2 (Oryctolagus cuniculus [11]): 5.3 h; Cmax (Oryctolagus cuniculus [12]): 1300 nM; AUC (Oryctolagus cuniculus [13]): 2637.6 ng·h/mL; Tmax (Oryctolagus cuniculus [14]): 0.3 h; concentration at 12 h [15]: 79 nM |
